# Laboratory results published in ChEMBL document CHEMBL4011654, “Mitochondria-Targeted Lupane Triterpenoid Derivatives and Their Selective Apoptosis-Inducing Anticancer Mechanisms” (J Med Chem, 2017).
# Activity calls are given as the source filed them. No cut-off for these calls is given here.
# Columns and labels:
# K562 [1] = experiment: Antitumor activity against CM-Dil-labeled human K562 cells xenografted in wild-type zebrafish embryos assessed as tumor growth inhibition at 10 ug/ml measured after 48 hrs by confocal microscopic analysis; assay type: functional, cell-based
# Summary of the method: (§1)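 K562 cells labelled with CM-Dil, suspended in FBS-free medium at (1 × 107)/mL and microinjected into wild-type zebrafish embryos kept at 28 °C in embryonic medium. After 4 h, embryos with the same injection spot were pooled at 15−20 per well and exposed to compound; Taxol served as positive control. At 48 h, confocal imaging gave fluorescent area (migration) and fluorescence intensity (cell number); n = 15.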
# K562 [2] = experiment: Antitumor activity against CM-Dil-labeled human K562 cells xenografted in wild-type zebrafish embryos assessed as reduction in cell migration at 10 ug/ml measured after 48 hrs by confocal microscopic analysis; assay type: functional, cell-based; summary of the method: as §1
# HepG2 = experiment: Cytotoxicity against human HepG2 cells assessed as cell growth inhibition after 48 hrs by MTT assay; assay type: functional, cell-based; settings: HepG2, 48 h
# Summary of the method: (§2)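 Adherent cells seeded at 5000/well, left 16−24 h, then exposed 48 h at 37 °C, 5% CO2 in RPMI with 10% FBS. Medium refreshed, MTT added for 4 h at 37 °C, medium removed, formazan dissolved in DMSO, OD570 read. IC50 taken as concentration inhibiting growth by 50%; triplicate.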
# ECa-109 cell line = experiment: Cytotoxicity against human ECA109 cells assessed as cell growth inhibition after 48 hrs by MTT assay; assay type: functional, cell-based; settings: ECa-109, 48 h; summary of the method: as §2
# A549 = experiment: Cytotoxicity against human A549 cells assessed as cell growth inhibition after 48 hrs by MTT assay; assay type: functional, cell-based; settings: A549, 48 h; summary of the method: as §2
# K562 [3] = experiment: Cytotoxicity against human K562 cells assessed as cell growth inhibition after 48 hrs by MTT assay; assay type: functional, cell-based; settings: K562, 48 h
# Summary of the method: (§3)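 Suspension cells seeded at 5000/well (HL-60 in IMDM, K562 in RPMI, both with 10% FBS) and treated. MTT then added for 4 h at 37 °C; plates centrifuged at 3000 rpm for 30 min, medium removed, DMSO added, OD570 read. IC50 taken as concentration giving 50% growth inhibition; triplicate.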
# HL-60 = experiment: Cytotoxicity against human HL60 cells assessed as cell growth inhibition after 48 hrs by MTT assay; assay type: functional, cell-based; settings: HL-60, 48 h; summary of the method: as §3
# L02 = experiment: Cytotoxicity against human HL-7702 cells assessed as cell growth inhibition after 48 hrs by MTT assay; assay type: cell-based; settings: L02, 48 h; summary of the method: as §2
# K562 [4] = experiment: Induction of apoptosis in human K562 cells after 48 hrs by Annexin V-FITC/propidium iodide-staining based flow cytometric analysis; assay type: functional, cell-based
# Summary of the method: (§4)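 K562 seeded at 4 × 10^5 cells/well, 12 h, then exposed 48 h. Cells washed in ice-cold PBS, suspended in binding buffer, stained with annexin V-FITC and PI for 15 min at room temperature in the dark, and read by flow cytometry within 1 h. Cells counted as early/late apoptotic as % of total; n = 3.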
# K562 [5] = experiment: Induction of mitochondrial membrane depolarization in human K562 cells assessed as cells with mitochondrial membrane potential loss at 2 uM after 48 hrs by JC-1 staining based flow cytometric analysis (reference value: 1.89 to 2.23%); assay type: functional
# K562 [6] = experiment: Decrease in mitochondrial membrane potential in human K562 cells after 48 hrs by JC-1 staining based flow cytometry; assay type: functional, cell-based
# Summary of the method: (§5)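 K562 seeded at 4 × 10^5 cells/well, after 12 h treated 48 h. Cells washed in ice-cold PBS, loaded with JC-1 ([…]) at 37 °C for 15 min, rinsed, and analysed by flow cytometry (% cells with red aggregates) and fluorescence microscopy (red aggregates vs green monomers).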
# K562 [7] = experiment: Induction of apoptosis in human K562 cells assessed as viable cells at 2 uM after 48 hrs by Annexin V-FITC/propidium iodide-staining based flow cytometric analysis (reference value: 95.75 to 96.56%); assay type: functional; settings: K562, 48 h, read-out: Activity; summary of the method: as §4
# K562 [8] = experiment: Induction of apoptosis in human K562 cells assessed as decrease in cytochrome c level in mitochondria up to 6 uM after 48 hrs by Western blot analysis; assay type: functional, cell-based
# Summary of the method: (§6)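 K562 treated 48 h, then lysed on ice for 30 min; cytosolic and mitochondrial fractions isolated by kit where needed, protein measured by BCA. 60 μg/lane run on SDS-PAGE, transferred to PVDF, blocked in 5% milk/TBST for 4 h. Probed for cytochrome c, caspase-9, caspase-3 (total/cleaved), PARP; alkaline phosphatase secondary.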
# K562 [9] = experiment: Induction of apoptosis in human K562 cells assessed as late apoptotic cells at 2 uM after 48 hrs by Annexin V-FITC/propidium iodide-staining based flow cytometric analysis (reference value: 2.25 to 2.67%); assay type: functional; summary of the method: as §4
# K562 [10] = experiment: Induction of mitochondrial membrane depolarization in human K562 cells assessed as cells with intact mitochondrial membrane potential at 2 uM after 48 hrs by JC-1 staining based flow cytometric analysis (reference value: 97.63 to 97.67%); assay type: functional; summary of the method: as §5
# K562 [11] = experiment: Induction of mitochondrial membrane depolarization in human K562 cells assessed as cells with mitochondrial membrane potential loss at 6 uM after 48 hrs by JC-1 staining based flow cytometric analysis (reference value: 1.89 to 2.23%); assay type: functional
# K562 [12] = experiment: Induction of apoptosis in human K562 cells assessed as early apoptotic cells at 3 uM after 48 hrs by Annexin V-FITC/propidium iodide-staining based flow cytometric analysis (reference value: 0.92 to 1.45%); assay type: functional; summary of the method: as §4
# K562 [13] = experiment: Induction of apoptosis in human K562 cells assessed as increase in cytosolic cytochrome c level up to 6 uM after 48 hrs by Western blot analysis; assay type: functional, cell-based; summary of the method: as §6
# K562 [14] = experiment: Induction of apoptosis in human K562 cells assessed as necrotic cells at 3 uM after 48 hrs by Annexin V-FITC/propidium iodide-staining based flow cytometric analysis (reference value: 0.13 to 0.27%); assay type: functional; summary of the method: as §4
# K562 [15] = experiment: Induction of mitochondrial membrane depolarization in human K562 cells assessed as cells with mitochondrial membrane potential loss at 4 uM after 48 hrs by JC-1 staining based flow cytometric analysis (reference value: 1.89 to 2.23%); assay type: functional
# K562 [16] = experiment: Decrease in mitochondrial membrane potential in human K562 cells at 1 to 2 uM after 48 hrs by JC-1 staining based fluorescence microscopic analysis; assay type: functional, cell-based; summary of the method: as §5
# K562 [17] = experiment: Induction of apoptosis in human K562 cells assessed as upregulation of cleaved PARP up to 6 uM after 48 hrs by Western blot analysis; assay type: functional, cell-based
# K562 [18] = experiment: Induction of apoptosis in human K562 cells assessed as late apoptotic cells at 1 uM after 48 hrs by Annexin V-FITC/propidium iodide-staining based flow cytometric analysis (reference value: 2.25 to 2.67%); assay type: functional; summary of the method: as §4
# K562 [19] = experiment: Induction of ROS generation in human K562 cells at 1 uM after 48 hrs by DCFH-DA probe based flow cytometric analysis relative to control; assay type: functional
# Summary of the method: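 K562 seeded at 4 × 10^5 cells/well, 12 h, then treated 48 h. Washed cells loaded with DCFH-DA in FBS-free medium at 37 °C for 30 min, rinsed, read by flow cytometry. ROSup was the positive control; mean ± SD, n = 3.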
# K562 [20] = experiment: Induction of apoptosis in human K562 cells assessed as early apoptotic cells at 1 uM after 48 hrs by Annexin V-FITC/propidium iodide-staining based flow cytometric analysis (reference value: 0.92 to 1.45%); assay type: functional; summary of the method: as §4
# K562 [21] = experiment: Induction of apoptosis in human K562 cells assessed as viable cells at 3 uM after 48 hrs by Annexin V-FITC/propidium iodide-staining based flow cytometric analysis (reference value: 95.75 to 96.56%); assay type: functional; settings: K562, 48 h, read-out: Activity; summary of the method: as §4
# K562 [22] = experiment: Induction of mitochondrial membrane depolarization in human K562 cells assessed as cells with intact mitochondrial membrane potential at 4 uM after 48 hrs by JC-1 staining based flow cytometric analysis (reference value: 97.63 to 97.67%); assay type: functional
# K562 [23] = experiment: Induction of mitochondrial membrane depolarization in human K562 cells assessed as cells with intact mitochondrial membrane potential at 6 uM after 48 hrs by JC-1 staining based flow cytometric analysis (reference value: 97.63 to 97.67%); assay type: functional
# K562 [24] = experiment: Induction of apoptosis in human K562 cells assessed as viable cells at 1 uM after 48 hrs by Annexin V-FITC/propidium iodide-staining based flow cytometric analysis (reference value: 95.75 to 96.56%); assay type: functional; settings: K562, 48 h, read-out: Activity; summary of the method: as §4
# K562 [25] = experiment: Induction of apoptosis in human K562 cells assessed as necrotic cells at 2 uM after 48 hrs by Annexin V-FITC/propidium iodide-staining based flow cytometric analysis (reference value: 0.13 to 0.27%); assay type: functional; summary of the method: as §4
# K562 [26] = experiment: Induction of apoptosis in human K562 cells assessed as late apoptotic cells at 3 uM after 48 hrs by Annexin V-FITC/propidium iodide-staining based flow cytometric analysis (reference value: 2.25 to 2.67%); assay type: functional; summary of the method: as §4
# K562 [27] = experiment: Induction of apoptosis in human K562 cells assessed as necrotic cells at 1 uM after 48 hrs by Annexin V-FITC/propidium iodide-staining based flow cytometric analysis (reference value: 0.13 to 0.27%); assay type: functional; summary of the method: as §4
# K562 [28] = experiment: Induction of apoptosis in human K562 cells assessed as early apoptotic cells at 2 uM after 48 hrs by Annexin V-FITC/propidium iodide-staining based flow cytometric analysis (reference value: 0.92 to 1.45%); assay type: functional; summary of the method: as §4
compound,measurement,setting,value
CC(=O)O[C@H]1C(=O)[C@@]2(C)[C@H]([C@H](OC(=O)c3ccccc3)[C@]3(O)C[C@H](OC(=O)[C@H](O)[C@@H](NC(=O)c4ccccc4)c4ccccc4)C(C)=C1C3(C)C)[C@]1(OC(C)=O)CO[C@@H]1C[C@@H]2O,TGI,K562 [1],Active
same,Activity,K562 [2],Active
C=C(C)[C@@H]1CC[C@]2(C(=O)OC)CC[C@]3(C)[C@H](CC[C@@H]4[C@@]5(C)CC[C@H](OC(=O)CCCC[P+](c6ccccc6)(c6ccccc6)c6ccccc6)C(C)(C)[C@@H]5CC[C@]43C)[C@@H]12,IC50,HepG2,4.35 µM
same,IC50,ECa-109 cell line,4.75 µM
same,IC50,A549,4.99 µM
same,IC50,K562 [3],3.58 µM
same,IC50,HL-60,3.11 µM
same,IC50,L02,6.3 µM
C=C(C)[C@@H]1CC[C@]2(CO)CC[C@]3(C)[C@H](CC[C@@H]4[C@@]5(C)CC[C@H](O)C(C)(C)[C@@H]5CC[C@]43C)[C@@H]12 [BETULIN],IC50,HepG2,10.7 µM
same,IC50,ECa-109 cell line,26.6 µM
same,IC50,A549,18.2 µM
same,IC50,K562 [3],12.9 µM
same,IC50,HL-60,30.9 µM
same,IC50,L02,26.8 µM
C=C(C)[C@@H]1CC[C@]2(C(=O)O)CC[C@]3(C)[C@H](CC[C@@H]4[C@@]5(C)CC[C@H](OC(=O)CCCC[P+](c6ccccc6)(c6ccccc6)c6ccccc6)C(C)(C)[C@@H]5CC[C@]43C)[C@@H]12.[Br-],Activity,K562 [4],Dose-dependent effect
same,Activity,K562 [5],24.68%
same,Activity,K562 [6],Dose-dependent effect
same,IC50,HepG2,1.07 µM
same,viability at 2 µM,K562 [7],72.6%
same,Activity,K562 [8],Active
same,Activity,K562 [9],16.43%
same,IC50,ECa-109 cell line,0.92 µM
same,Activity,K562 [10],75.16%
same,Activity,K562 [11],72.12%
same,Activity,K562 [12],11.47%
same,Activity,K562 [13],Active
same,IC50,A549,1.26 µM
same,Activity,K562 [14],0.7%
same,Activity,K562 [15],58.36%
same,Activity,K562 [16],Active
same,IC50,K562 [3],1.24 µM
same,Activity,K562 [17],Active
same,Activity,K562 [18],9.35%
same,Activity,K562 [19],50%
same,Activity,K562 [20],9.55%
same,IC50,HL-60,0.32 µM
same,viability at 3 µM,K562 [21],61.4%
same,Activity,K562 [22],41.5%
same,Activity,K562 [23],27.63%
same,viability at 1 µM,K562 [24],81%
same,Activity,K562 [25],0.23%
same,IC50,L02,4.92 µM
same,Activity,K562 [26],26.46%
same,Activity,K562 [27],0.14%
same,Activity,K562 [28],10.78%
C=C(C)[C@@H]1CC[C@]2(COC(=O)CCCC[P+](c3ccccc3)(c3ccccc3)c3ccccc3)CC[C@]3(C)[C@H](CC[C@@H]4[C@@]5(C)CC[C@H](OC(C)=O)C(C)(C)[C@@H]5CC[C@]43C)[C@@H]12,IC50,HepG2,2.42 µM
same,IC50,ECa-109 cell line,1.41 µM
same,IC50,A549,0.83 µM
same,IC50,K562 [3],0.62 µM
same,IC50,HL-60,0.58 µM
same,IC50,L02,7.18 µM
